Assay results: ChEMBL document CHEMBL1125919, “Water-soluble cholesteryl-containing phosphorothioate monogalactosides: synthesis, properties, and use in lowering blood cholesterol by directing plasma lipoproteins to the liver” (1991)

How the values were obtained:
Homo sapiens [1] = organism: Homo sapiens; test: Carbohydrate in the high density lipoprotein (HDL) along with compound was measured in human serum
Rattus norvegicus [2] = organism: Rattus norvegicus; test: Effects of N-acetyl-galactosamine on compound stimulated liver association of [125I]LDL measured in serum of rats; assay type: functional
Method in brief: (§1)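 Glycolipid mixed with [125I]LDL at 0.3 mg/mg apolipoprotein or with [125I]HDL at 1.0 mg/mg, then held 10 min at room temperature. The mixture was given intravenously at 50 μg apolipoprotein/kg to pentobarbital-anaesthetized male Wistar rats. N-acetylgalactosamine, N-acetylglucosamine (both 400 mg/kg) or PBS was preinjected 1 min before. At 5 min, TCA-precipitable serum radioactivity and liver-associated radioactivity were measured as % of dose. Mean ± SEM, 3–4 rats; Wilcoxon two-sample test.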

Homo sapiens [3] = organism: Homo sapiens; test: Cholesterol in the Total along with compound was measured in human serum; assay type: functional
Method in brief: (§2)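 Human serum (1.6 mL) mixed with 0.4 mL of a 10 mM glycolipid solution in PBS (2 mM final), or with PBS alone, for 10 min at room temperature. Density-gradient ultracentrifugation in KBr/NaCl then gave VLDL (d<1.006), LDL (1.006–1.063), HDL (1.063–1.210) and LPDS (d>1.210 g/mL) fractions. Each fraction was dialyzed against PBS and assayed for cholesterol and carbohydrate, reported as total μg per fraction.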

Homo sapiens [4] = organism: Homo sapiens; test: Cholesterol in the very low density lipoprotein (VLDL) along with compound was measured in human serum; assay type: functional
Method in brief: as §2

Rattus norvegicus [5] = organism: Rattus norvegicus; test: Effects of N-acetyl-glucosamine on compound stimulated liver association of [125I]-LDL measured in serum of rats; assay type: functional
Method in brief: as §1

[6] = Ratio of carbohydrate in LDL to cholesterol level in LDL; assay type: functional
Method in brief: (§3)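 Same serum incubation (2 mM final, 10 min, room temperature) and density-gradient fractionation into LDL and HDL. The ratio is μg carbohydrate per μg total cholesterol in each fraction. Values in parentheses compare the ratio with the PBS-only serum lipoproteins.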

Rattus norvegicus [7] = organism: Rattus norvegicus; test: Effects of N-acetyl-galactosamine on compound stimulated liver association of [125I]LDL measured in liver of rats; assay type: functional
Method in brief: as §1

Homo sapiens [8] = organism: Homo sapiens; test: Carbohydrate in the Total along with compound was measured in human serum; assay type: functional
Method in brief: as §2

Rattus norvegicus [9] = organism: Rattus norvegicus; test: Effects of N-acetyl-galactosamine on compound stimulated liver association of [125I]HDL measured in serum of rats; assay type: functional
Method in brief: as §1

Rattus norvegicus [10] = organism: Rattus norvegicus; test: Effects of N-acetyl-glucosamine on compound stimulated liver association of [125I]HDL measured in preinjcted rats; assay type: functional
Method in brief: as §1

Homo sapiens [11] = organism: Homo sapiens; test: Carbohydrate in the very low density lipoprotein (VLDL) along with compound was measured in human serum; assay type: functional
Method in brief: as §2

Rattus norvegicus [12] = organism: Rattus norvegicus; test: Effects of N-acetyl-galactosamine on compound stimulated liver association of [125I]HDL measured in liver of rats; assay type: functional
Method in brief: as §1

Homo sapiens [13] = organism: Homo sapiens; test: Carbohydrate in the very low density lipoprotein (VLDL) along with compound was measured in human serum
Homo sapiens [14] = organism: Homo sapiens; test: Carbohydrate in the Lipoprotein -deficient serum(LPDS) along with compound was measured in human serum; assay type: functional
Method in brief: as §2

Homo sapiens [15] = organism: Homo sapiens; test: Cholesterol in the Lipoprotein -deficient serum(LPDS) along with compound was measured in human serum; assay type: functional
Method in brief: as §2

Homo sapiens [16] = organism: Homo sapiens; test: Cholesterol in the low density lipoprotein (LDL) along with compound was measured in human serum; assay type: functional
Method in brief: as §2

Homo sapiens [17] = organism: Homo sapiens; test: Cholesterol in the high density lipoprotein (HDL) along with compound was measured in human serum; assay type: functional
Method in brief: as §2

Rattus norvegicus [18] = organism: Rattus norvegicus; test: Effects of N-acetyl-glucosamine on compound stimulated liver association of [125I]LDL measured in liver of rats; assay type: functional
Method in brief: as §1

Rattus norvegicus [19] = organism: Rattus norvegicus; test: Effects of N-acetyl-glucosamine on compound stimulated liver association of [125I]HDL measured in liver of rats; assay type: functional
Method in brief: as §1

Homo sapiens [20] = organism: Homo sapiens; test: Carbohydrate in the low density lipoprotein (LDL) along with compound was measured in human serum; assay type: functional
Method in brief: as §2

[21] = Ratio of carbohydrate in HDL to cholesterol level in HDL; assay type: functional
Method in brief: as §3

Homo sapiens [22] = organism: Homo sapiens; test: Carbohydrate in the high density lipoprotein (HDL) along with compound was measured in human serum; assay type: functional
Method in brief: as §2

SMILES	Carbohydrate (Homo sapiens [1]) [µg]	Cholesterol (Homo sapiens [3]) [µg]	Cholesterol (Homo sapiens [4]) [µg]	Ratio [6]	Carbohydrate (Homo sapiens [8]) [µg]	Carbohydrate (Homo sapiens [11]) [µg]	Carbohydrate (Homo sapiens [14]) [µg]	Cholesterol (Homo sapiens [15]) [µg]	Cholesterol (Homo sapiens [16]) [µg]	Cholesterol (Homo sapiens [17]) [µg]	Carbohydrate (Homo sapiens [20]) [µg]	Ratio [21]	further results
CC(C)CCCC(C)C1CCC2C3CC=C4CC(OCCOCCOCCOCCOP(O)(=S)OCCO[C@@H]5O[C@H](CO)[C@H](O)[C@H](O)[C@H]5O)CCC4(C)C3CCC12C (stereo not given in full)	500	1850	104	0.45	2790	100	1710	70	1048	627	480	0.8	Dose (Rattus norvegicus [2]): 92.2%; Dose (Rattus norvegicus [5]): 29.3%; Dose (Rattus norvegicus [7]): 5.1%; Dose (Rattus norvegicus [9]): 78.8%; Dose (Rattus norvegicus [10]): 61.1%; Dose (Rattus norvegicus [12]): 5.8%; Carbohydrate (Homo sapiens [13]): 100 µg; Dose (Rattus norvegicus [18]): 61.6%; Dose (Rattus norvegicus [19]): 22.2%
CC(C)CCCC(C)C1CCC2C3CC=C4CC(OCCOCCOCCOCCOP(O)(=S)OCCOCCOCCSC5OC(CO)C(O)C(O)C5O)CCC4(C)C3CCC12C (stereo not given)		1947	101	0.4	2730	100	1720	66	1296	484	520	0.81	Carbohydrate (Homo sapiens [22]): 390 µg
CC(C)CCCC(C)C1CCC2C3CC=C4CC(OCCOCCOCCOCCOP(O)(=S)OCCSC5OC(CO)C(O)C(O)C5O)CCC4(C)C3CCC12C (stereo not given)	460	1885	108	0.5	2710	80	1590	85	1161	500	580	0.92	
